The species entered for one test is Homo sapiens. Description: Selectivity ratio of Ki for human 5-HT1A receptor to Ki for human 5-HT7b receptor.
For test [1], the target named is 5-hydroxytryptamine receptor 7 (Homo sapiens, UniProt P34969). Description: Displacement of [3H]-5-CT from human 5-HT7b receptor expressed in HEK293 cells after 1 hr. It is filed as cell-based.
Test [2] concerns the target T1, 5-hydroxytryptamine receptor 1A (Homo sapiens, UniProt P08908).
T1 sequence (P08908 whole entry): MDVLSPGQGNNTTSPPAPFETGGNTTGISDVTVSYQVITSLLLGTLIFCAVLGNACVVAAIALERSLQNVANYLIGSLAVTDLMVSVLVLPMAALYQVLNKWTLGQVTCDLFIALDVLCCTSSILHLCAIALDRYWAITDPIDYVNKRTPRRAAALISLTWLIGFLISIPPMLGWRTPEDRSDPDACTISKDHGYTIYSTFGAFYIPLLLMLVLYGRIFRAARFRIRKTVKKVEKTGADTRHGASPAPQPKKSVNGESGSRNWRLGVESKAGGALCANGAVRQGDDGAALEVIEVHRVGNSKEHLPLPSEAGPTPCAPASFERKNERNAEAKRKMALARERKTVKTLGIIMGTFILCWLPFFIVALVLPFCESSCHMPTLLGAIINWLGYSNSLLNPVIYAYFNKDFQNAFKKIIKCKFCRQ
The test is described as follows: Displacement of [3H]-8-OH-DPAT from human 5-HT1A receptor expressed in HEK293 cells after 1 hr. The class given is cell-based. In a few lines:
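Membranes from stably transfected HEK293 cells (human 5-HT1A), homogenized in 50 mM Tris–HCl, 0.1 mM EDTA, 4 mM MgCl2, 10 µM pargyline, 0.1% ascorbate; incubated 1 h at room temperature, then rapid filtration and radioactivity counting. Nonspecific binding with 10 µM 5-HT.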
(Loss of bound radioactivity is the signal in a displacement assay; it reports binding, not function.)

Another test addresses D(2) dopamine receptor (Homo sapiens, UniProt P14416). Description: Binding affinity to human dopamine D2L receptor expressed in HEK293 cells after 1 hr. The class given is cell-based.
Test [3] deals with 5-hydroxytryptamine receptor 6 (Homo sapiens, UniProt P50406). Description: Displacement of [3H]-LSD from human 5-HT6 receptor expressed in HEK293 cells after 1 hr. It is filed as cell-based.

The structures appear in SMILES notation.

Chain of 5-hydroxytryptamine receptor 6 (P50406 whole entry): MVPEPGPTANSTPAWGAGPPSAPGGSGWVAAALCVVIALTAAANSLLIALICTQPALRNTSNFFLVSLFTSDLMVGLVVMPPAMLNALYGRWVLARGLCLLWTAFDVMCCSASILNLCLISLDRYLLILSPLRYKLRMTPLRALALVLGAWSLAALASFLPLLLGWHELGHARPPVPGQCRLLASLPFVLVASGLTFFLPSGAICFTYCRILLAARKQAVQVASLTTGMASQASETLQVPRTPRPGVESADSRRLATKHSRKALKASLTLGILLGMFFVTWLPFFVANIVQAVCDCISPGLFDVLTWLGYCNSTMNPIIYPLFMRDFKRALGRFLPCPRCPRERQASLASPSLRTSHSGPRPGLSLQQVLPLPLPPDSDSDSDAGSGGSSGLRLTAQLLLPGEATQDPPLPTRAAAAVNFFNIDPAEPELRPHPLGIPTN
Chain of 5-hydroxytryptamine receptor 7 (P34969 whole entry): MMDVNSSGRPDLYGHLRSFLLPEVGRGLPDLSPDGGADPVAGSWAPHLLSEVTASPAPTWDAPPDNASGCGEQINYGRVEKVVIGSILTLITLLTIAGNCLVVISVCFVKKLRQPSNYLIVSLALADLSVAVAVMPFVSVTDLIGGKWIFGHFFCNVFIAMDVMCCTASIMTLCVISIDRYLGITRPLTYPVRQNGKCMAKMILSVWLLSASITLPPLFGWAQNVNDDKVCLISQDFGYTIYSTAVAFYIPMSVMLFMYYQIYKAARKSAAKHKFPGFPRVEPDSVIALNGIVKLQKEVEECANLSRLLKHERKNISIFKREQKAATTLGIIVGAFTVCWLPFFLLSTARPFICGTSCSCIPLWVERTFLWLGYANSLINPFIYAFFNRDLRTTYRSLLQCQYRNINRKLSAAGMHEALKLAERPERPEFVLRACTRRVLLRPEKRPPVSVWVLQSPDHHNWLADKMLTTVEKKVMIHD
Chain of D(2) dopamine receptor (P14416 whole entry): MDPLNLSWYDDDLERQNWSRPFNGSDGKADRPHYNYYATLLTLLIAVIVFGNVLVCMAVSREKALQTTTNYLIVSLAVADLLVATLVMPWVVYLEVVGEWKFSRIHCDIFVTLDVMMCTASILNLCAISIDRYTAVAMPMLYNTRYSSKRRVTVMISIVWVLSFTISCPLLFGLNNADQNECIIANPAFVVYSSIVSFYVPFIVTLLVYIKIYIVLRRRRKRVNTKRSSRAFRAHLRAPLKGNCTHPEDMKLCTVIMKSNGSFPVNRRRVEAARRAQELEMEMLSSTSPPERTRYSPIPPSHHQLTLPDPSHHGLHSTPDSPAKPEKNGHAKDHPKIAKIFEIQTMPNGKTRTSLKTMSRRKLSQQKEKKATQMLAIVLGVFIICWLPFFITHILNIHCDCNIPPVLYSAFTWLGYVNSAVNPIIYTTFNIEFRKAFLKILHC

As a reminder, the Ki is the dissociation constant of the complex between target and ligand, obtained from inhibition or displacement. For the compound `CCOc1ccccc1C(=O)NC1CCN(CCOc2cccc(F)c2)CC1`, in the test filed under Homo sapiens, the Ratio Ki was under 1. Moreover, the Ki in test [1] came out at 2380 nM; in test [2], 456 nM; at D(2) dopamine receptor it was 76 nM; in test [3], 3780 nM.
Consider `CC(C)c1ccccc1OCCN1CCC(NS(=O)(=O)c2ccc(F)cc2)CC1`, for which, in the test filed under Homo sapiens, the Ratio Ki amounted to 1450. For the same compound, the Ki was found to be 0.3 nM in test [1], 436 nM in test [2], 51 nM on D(2) dopamine receptor and 240 nM in test [3].
`O=S(=O)(c1ccc2cc[nH]c2c1)N1CCC[C@@H]1CCN1CCC(Oc2ccc(Cl)cc2)CC1`: the values for the Ki in test [1] and in test [2] were 3.2 nM and 250 nM, respectively.
In test [1], `COc1ccc(OC)c(S(=O)(=O)NCC2CCN(CCOc3ccccc3C(C)C)CC2)c1` showed a Ki of 27 nM.
On to `O=S(=O)(NC1CCN(CCOc2ccccc2)C1)c1ccc(F)cc1` (stereo not given), for which the Ratio Ki in the test filed under Homo sapiens was found to be 1. The Ki stood at 9 nM in test [1], 9 nM in test [2], 11 nM on D(2) dopamine receptor and 248 nM in test [3].
In the case of `O=S(=O)(NC1CCN(CCOc2cccc(F)c2)C1)c1ccc(F)c(F)c1` (stereo not given), the Ratio Ki in the test filed under Homo sapiens was under 1. For the same compound, the Ki was found to be 293 nM in test [1], 230 nM in test [2], 523 nM at D(2) dopamine receptor and 951 nM in test [3].
For `CC(C)c1ccccc1OCCN1CCC(NS(=O)(=O)c2cccc(Cl)c2)C1` (stereo not given), in that order: 8, 4 nM, 31 nM, 25 nM and 245 nM.
With `CSc1ccccc1OCCN1CCC(NS(=O)(=O)c2ccc(Cl)s2)CC1`, in test [1], affinity was put at a Ki of 17 nM.
Turning to `O=S(=O)(N[C@H]1CCN(CCOc2ccccc2-c2ccccc2)C1)c1ccc(Cl)s1`, the Ki in test [2] turned out to be 147 nM; at D(2) dopamine receptor it was 8 nM; in test [3], 551 nM.
The compound `O=C(NC1CCN(CCOc2ccccc2-c2ccccc2)CC1)c1cccs1` returned a Ki in test [1] of 276 nM.
Still for that read-out and setting: with `O=C(NCC1CCN(CCOc2cc(Cl)ccc2Cl)CC1)c1cccc(F)c1` the figure was 415 nM.
Turning to `CSc1ccccc1OCCN1CCC(CNS(=O)(=O)c2cccc(Cl)c2)CC1`, in the test listed under Homo sapiens, the Ratio Ki was under 1. The Ki in test [1] worked out at 78 nM; in test [2] it was 18 nM; on D(2) dopamine receptor it was 50 nM; in test [3] it was 147 nM.
In the case of `CC(C)c1ccccc1OCCN1CCC(CNS(=O)(=O)c2ccc(F)cc2)CC1`, the Ratio Ki in the test filed under Homo sapiens amounted to 2. Besides, the Ki in test [1] is 60 nM; in test [2] it was 141 nM; at D(2) dopamine receptor, 50 nM; in test [3], 313 nM.
For `CC(C)c1ccccc1OCCN1CCC(NS(=O)(=O)c2cccc3cccnc23)C1` (stereo not given), the Ratio Ki in the test filed under Homo sapiens came out at 2. In addition, the Ki in test [1] came to 10 nM; in test [2] it was 23 nM; at D(2) dopamine receptor, 10 nM; in test [3], 504 nM.
For `O=C(NC1CCN(CCOc2cccc(-c3ccccc3)c2)C1)c1cccc(F)c1` (stereo not given), the Ki in test [1] amounted to 709 nM.
Compound `Cc1ccccc1C(=O)NCC1CCN(CCOc2cccc(-c3ccccc3)c2)CC1` came in with a Ki in test [1] of 2670 nM.
Consider `CCOc1ccccc1C(=O)NC1CCN(CCOc2ccccc2C(C)C)CC1`, for which affinity in test [1] was put at a Ki of 311 nM. This Ki lies about 8.6-fold lower than the previous one.
In the case of `O=S(=O)(NC1CCN(CCOc2cccc(F)c2)C1)c1cccs1` (stereo not given), the Ratio Ki in the test filed under Homo sapiens is under 1. Further, the Ki in test [1] amounted to 1440 nM; in test [2], 270 nM; on D(2) dopamine receptor, 729 nM; in test [3] it was 1780 nM.
For the compound `O=C(NC1CCN(CCOc2ccccc2-c2ccccc2)C1)c1cccc(F)c1F` (stereo not given), in the test listed under Homo sapiens, the Ratio Ki was 2. Also, the Ki in test [1] was determined as 21 nM; in test [2], 48 nM; at D(2) dopamine receptor, 15 nM; in test [3], 1800 nM.
Regarding `CCOc1ccccc1C(=O)NC1CCN(CCSc2ccccc2-c2ccccc2)CC1`, in test [1], the Ki came out at 329 nM. That is a sub-micromolar value.
The compound `O=C(NC1CCN(CCOc2cccc(Cl)c2Cl)C1)c1ccc2c(c1)OCCO2` (stereo not given) came in with a Ki in test [1] of 161 nM. Against the preceding compound, the Ki is about 2-fold lower.
Compound `O=C(NC1CCN(CCSc2cccc(Cl)c2Cl)C1)c1ccc2ccccc2n1` (stereo not given) had an inhibition constant Ki in test [1] of 1110 nM.
Consider `O=S(=O)(NC1CCN(CCOc2ccccc2)CC1)c1cccs1`, for which, in the test listed under Homo sapiens, the Ratio Ki is 2. For the same compound, the Ki in test [1] turned out to be 155 nM; in test [2], 237 nM; at D(2) dopamine receptor, 84 nM; in test [3] it was 862 nM.
In test [1], `CCOc1ccccc1C(=O)NC1CCN(CCOc2ccccc2C(C)C)C1` (stereo not given) came in with a Ki of 204 nM.
For the compound `CSc1ccccc1OCCN1CCC(NS(=O)(=O)c2cccc(Cl)c2)C1` (stereo not given), the Ratio Ki in the test filed under Homo sapiens was under 1. The Ki in test [1] was 15 nM; in test [2], 5 nM; on D(2) dopamine receptor, 36 nM; in test [3], 185 nM.
For `O=S(=O)(NC1CCN(CCOc2cccc3c2CCCC3)C1)c1cc(F)ccc1F` (stereo not given), in that order: under 1, 16 nM, 10 nM, 60 nM and 156 nM.
As to `O=S(=O)(NCC1CCN(CCOc2cccc(F)c2)CC1)c1cccs1`, in the test listed under Homo sapiens, the Ratio Ki was under 1. Besides, the Ki is 2220 nM in test [1], 841 nM in test [2], 1060 nM on D(2) dopamine receptor and 2760 nM in test [3].
As for `O=C(NC1CCN(CCOc2ccccc2-c2ccccc2)CC1)c1cccc(F)c1`, in test [1], the Ki came to 391 nM.
The compound `O=S(=O)(NC1CCN(CCSc2ccccc2-c2ccccc2)CC1)c1ccc(F)c(F)c1` came in with a Ki in test [1] of 93 nM.
Regarding `CC(C)c1ccccc1OCCN1CCC(NS(=O)(=O)c2cccs2)C1` (stereo not given), the Ratio Ki in the test filed under Homo sapiens is under 1. Besides, the inhibitory constant (Ki) in test [1] turned out to be 29 nM; in test [2] it was 21 nM; on D(2) dopamine receptor, 16 nM; in test [3], 258 nM.
The compound `O=S(=O)(NC1CCN(CCOc2ccccc2-c2ccccc2)C1)c1ccc(F)cc1` (stereo not given) returned a Ki in test [1] of 5 nM.
Turning to `O=S(=O)(NC1CCN(CCOc2cccc3c2CCCC3)C1)c1ccc(F)cc1` (stereo not given), the Ratio Ki in the test filed under Homo sapiens worked out at 1. For the same compound, the Ki in test [1] was 16 nM; in test [2], 22 nM; on D(2) dopamine receptor, 72 nM; in test [3] it was 96 nM.
For the compound `CC(C)c1ccccc1OCCN1CC[C@H](NS(=O)(=O)c2ccc(Cl)s2)C1`, the Ki worked out at 89 nM in test [2], 25 nM at D(2) dopamine receptor and 537 nM in test [3].
The compound `O=C(NC1CCN(CCOc2cccc3c2CCCC3)C1)c1cccc(F)c1` (stereo not given) gave an inhibition constant Ki in test [1] of 2220 nM.
`O=C(NC1CCN(CCSc2ccccc2-c2ccccc2)CC1)c1ccc2ccccc2n1` displayed a Ki in test [1] of 865 nM.
In test [1], `CCOc1ccccc1C(=O)NC1CCN(CCOc2cccc(NC(C)=O)c2)C1` (stereo not given) showed a Ki of 3370 nM.
`CCOc1ccccc1C(=O)NCC1CCN(CCOc2ccccc2SC)CC1` had a Ki in test [1] of 1190 nM.
`CSc1ccccc1OCCN1CCC(NC(=O)c2cccs2)CC1` came in with a Ki in test [1] of 1140 nM.
The compound `O=C(NC1CCN(CCOc2cc(Cl)ccc2Cl)CC1)c1ccc2ccccc2n1` displayed a Ki in test [1] of 873 nM.
As for `O=S(=O)(NC1CCN(CCOc2cccc(Cl)c2Cl)C1)c1ccc(Cl)s1` (stereo not given), the results for the Ki (in test [2]; on D(2) dopamine receptor; in test [3]) were 28 nM, 67 nM and 91 nM, respectively.
As to `Cc1ccccc1C(=O)NC1CCN(CCOc2ccccc2-c2ccccc2)C1` (stereo not given), the Ki in test [1] turned out to be 59 nM. In other words, the double-digit nanomolar range.
With `Cc1ccccc1C(=O)NCC1CCN(CCOc2ccccc2C(C)(C)C)CC1`, the affinity in test [1], expressed as Ki, was 1500 nM.
For `O=S(=O)(NC1CCN(CCOc2cc(Cl)ccc2Cl)C1)c1ccc(Cl)s1` (stereo not given), the Ki turned out to be 717 nM in test [2], 78 nM at D(2) dopamine receptor and 225 nM in test [3].
For `O=S(=O)(NC1CCN(CCOc2cc(Cl)ccc2Cl)C1)c1ccc(F)c(F)c1` (stereo not given), the Ki in test [1] was found to be 97 nM. This lies in the double-digit nanomolar range.
On to `O=C(NCC1CCN(CCOc2ccccc2-c2ccccc2)CC1)c1ccc2ccccc2n1`, for which the Ki in test [1] came out at 334 nM.
As for `Cc1ccccc1C(=O)NCC1CCN(CCOc2cccc3c2CCCC3)CC1`, in test [1], the affinity, expressed as Ki, was 409 nM.
In the case of `Cc1ccccc1C(=O)NC1CCN(CCSc2cccc(Cl)c2Cl)CC1`, in test [1], the Ki turned out to be 815 nM.
With `O=S(=O)(NC1CCN(CCOc2ccccc2-c2ccccc2)CC1)c1ccc(Cl)s1`, in test [1], the inhibitory constant (Ki) stood at 12 nM.
The compound `CCOc1ccccc1C(=O)NC1CCN(CCOc2cccc(-c3ccccc3)c2)C1` (stereo not given) had a Ki in test [1] of 1100 nM.
As to `O=S(=O)(N[C@@H]1CCN(CCOc2ccccc2-c2ccccc2)C1)c1ccc(Cl)s1`, the Ki was found to be 75 nM in test [2], 39 nM at D(2) dopamine receptor and 202 nM in test [3].
On the same counts, the results for `CC(C)c1ccccc1OCCN1CC[C@@H](NS(=O)(=O)c2ccc(Cl)s2)C1` are 49 nM, 20 nM and 200 nM.
Regarding `Cc1ccccc1C(=O)NC1CCN(CCSc2cccc(Cl)c2Cl)C1` (stereo not given), in test [1], the Ki is 427 nM.
For the compound `O=S(=O)(NC1CCN(CCOc2ccccc2)C1)c1ccc(Cl)s1` (stereo not given), the Ki in test [2] came to 65 nM; on D(2) dopamine receptor, 318 nM; in test [3] it was 957 nM.
For `CCOc1ccccc1C(=O)NC1CCN(CCOc2ccccc2-c2ccccc2)C1` (stereo not given), the Ki in test [1] worked out at 85 nM.
`CC(C)(C)c1ccccc1OCCN1CCC(NC(=O)c2cccc(F)c2)CC1` yielded a Ki in test [1] of 1670 nM.
The same measure, in the same setting: with `CC(C)c1ccccc1OCCN1CCC(CNC(=O)c2cccs2)CC1` the figure was 407 nM.

(Values after ChEMBL document CHEMBL2157986, “The multiobjective based design, synthesis and evaluation of the arylsulfonamide/amide derivatives of aryloxyethyl- and arylthioethyl- piperidines and pyrrolidines as a novel class of potent 5-HT₇ receptor antagonists” (Eur J Med Chem, 2012).)
